Source: PubChem BioAssay
PostGolgi ctrl = yeast control strain growth, post-Golgi counter-screen; efflux-deficient yeast background strain, growth absorbance A615, 16 h; inhibition, % at 10 µM; hit rate 5% among 98,000; AID 738
Ecoli tolC = growth inhibitors of E. coli BW25113 tolC mutant; OD615; growth inhibition, % at 10 µM (by protocol); hit rate 2.2% among 65,000;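 active means growth inhibition at or above a cutoff equal to the mean over every tested compound plus 3 SD, cut at about 60% in these data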;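 further: growth measured after 20 h incubation at 37 °C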
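Doses: one dose of 10 µM final / Material: E. coli BW25113 ΔtolC::kan, tolC deletion mutant strain / Buffer or medium: LB with kanamycin 50 µg/mL / Evaluation: percent growth inhibition / Detection: optical density read at 615 nm / Incubation: 37 °C, 20 h exposure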
E coli WT exp = growth inhibitors of E. coli BW25113 wild type | OD600 absorbance | growth inhibition, % at 100 µM | hit rate 0.15% among 98,000;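 active means growth inhibition above about 50% at one test dose, limit read from the data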;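 further: growth measured after 20 h incubation at 37 °C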
Cav3 T inh = blocks human Cav3.2 T-type calcium channel; O95180; Cav3.2-expressing cells, Fluo-4 calcium fluorescence FDSS; active compounds read low; B-score at 10 µM; hit rate 4% among 100,000;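 active means single-dose well whose peak fluorescence ratio is a statistical outlier from its plate by either plate-standardised score or position-corrected B-score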
PostGolgi yeast = growth inhibition of a yeast mutant, post-Golgi transport screen. post-Golgi transport phenotypic cell assay. inhibition, % at 10 µM. hit rate 0.9% among 98,000;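 further: yeast cells grown in 1536-well plates; yeast grown about 18 h at 30C before absorbance read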
Hits are given with their value; 0 = inactive; - = no result given. A selection: hits, their analogues and other compounds. The true share with any hit is near 8.4%. Unless noted, no stated cut-off is given here; in the data, active means inhibition above about 30%; inactive means the rest.

SMILES	PostGolgi ctrl	Ecoli tolC	E coli WT exp	Cav3 T inh	PostGolgi yeast
COc1cccc(-c2cc(C(F)(F)F)nc(N3CCC(C)CC3)n2)c1	0	0	0	0	0
COc1ccccc1NC(=O)N1CCc2[nH]c3ccc(Cl)cc3c2C1	0	0	0	-5.1	0
CCOc1ccc(C2/C(=C(\O)c3c(C)[nH]c(C(=O)OC)c3C)C(=O)C(=O)N2CCN(C)C)cc1 (configuration not stated)	0	0	0	0	0
COc1ccc(CNc2oc(Cc3cccc4ccccc34)nc2C#N)cc1	35	0	0	-7	0
Cc1nn(-c2c(Cl)cc(Cl)cc2Cl)c(=O)c2ccccc12	0	-	0	-5	0
CCOc1cc(-c2noc(CCC(=O)Nc3cccnc3)n2)ccc1OC	32.5	0	0	0	0
Cc1c(C(=O)NCc2ccc3c(c2)OCO3)oc2ccc(S(=O)(=O)N3CCC(C)CC3)cc12	0	0	0	-4.8	0
O=c1cc(-c2ccccc2)nc(N2CCN(Cc3ccc4c(c3)OCO4)CC2)[nH]1	0	0	0	0	0
Cn1cc(-c2nnc(-c3ccccc3)o2)c2ccccc21	0	-	0	0	0
CCCCN1CC[C@H]2C=CC[C@@H](C(=O)Nc3ccc(Cl)cc3Cl)[C@H]2C1=O	-	-	-	0	-
Cn1nc(C(F)(F)F)c(C#N)c1N1CCN(c2ccc(F)cc2)CC1	73.5	-	0	0	0
